Activity calls are given as the source filed them. The calls are words filed in the database; no cut-off is given here.
Experiments:
[1] = molecular target: T1, Hypoxia inducible factors; HIF-1-alpha, HIF-2-alpha (Homo sapiens, UniProt Q16665+Q99814); assay: Inhibition of HIF1 in human LN229 cells after 1 hr preincubation under hypoxic condition measured after 24 hrs by luciferase reporter gene assay; type: cell-based
Procedure, shortened: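 LN229-HRELux human glioma cells stably carry a luciferase reporter driven by six VEGF-derived HIF response elements. Cells were seeded at 3 × 10^4 per well and held 24 h in normoxia, then pretreated 1 h with compound at 0, 1, 5, 10 or 25 μM (vehicle 1% DMSO). They were then moved to hypoxia (1% O2) for 24 h, lysed and read for luciferase. Reference inhibitor ran alongside; quadruplicate wells; IC50 from concentration curve.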

[2] = molecular target: Hypoxia-inducible factor 1-alpha (Homo sapiens) (UniProt Q16665); assay: Inhibition of hypoxia-induced HIF1alpha accumulation in human LN229 cells at 20 uM after 1 hr preincubation measured after 24 hrs by Western blot analysis; type: functional, cell-based; conditions: LN-229
Procedure, shortened: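 Western blot for HIF-1α in LN229 cells after 1 h pretreatment with inhibitor at 20 μM final (bortezomib control 100 nM), followed by 24 h in normoxia or hypoxia.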

[3] = molecular target: T1, Hypoxia inducible factors; HIF-1-alpha, HIF-2-alpha; assay: Inhibition of HIF1 in human LN229 cells at 10 uM after 1 hr preincubation under hypoxic condition measured after 24 hrs by luciferase reporter gene assay; type: cell-based
Procedure, shortened: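 LN229 glioma cells stably transfected with VEGF promoter-luciferase (LN229-VEGF-Luc) were pretreated 1 h in normoxia with 10 μM (final) compound, then kept 24 h in normoxia or hypoxia. Luciferase was read as relative light units against vehicle control; triplicates, mean ± standard deviation.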

[4] = test system: LN229; assay: Ratio of KCN-1 IC50 to compound IC50 for HIF1 in human LN229 cells under hypoxic condition; type: cell-based

Hypoxia-inducible factor 1-alpha (Homo sapiens), sequence (Q16665 whole entry, looked up): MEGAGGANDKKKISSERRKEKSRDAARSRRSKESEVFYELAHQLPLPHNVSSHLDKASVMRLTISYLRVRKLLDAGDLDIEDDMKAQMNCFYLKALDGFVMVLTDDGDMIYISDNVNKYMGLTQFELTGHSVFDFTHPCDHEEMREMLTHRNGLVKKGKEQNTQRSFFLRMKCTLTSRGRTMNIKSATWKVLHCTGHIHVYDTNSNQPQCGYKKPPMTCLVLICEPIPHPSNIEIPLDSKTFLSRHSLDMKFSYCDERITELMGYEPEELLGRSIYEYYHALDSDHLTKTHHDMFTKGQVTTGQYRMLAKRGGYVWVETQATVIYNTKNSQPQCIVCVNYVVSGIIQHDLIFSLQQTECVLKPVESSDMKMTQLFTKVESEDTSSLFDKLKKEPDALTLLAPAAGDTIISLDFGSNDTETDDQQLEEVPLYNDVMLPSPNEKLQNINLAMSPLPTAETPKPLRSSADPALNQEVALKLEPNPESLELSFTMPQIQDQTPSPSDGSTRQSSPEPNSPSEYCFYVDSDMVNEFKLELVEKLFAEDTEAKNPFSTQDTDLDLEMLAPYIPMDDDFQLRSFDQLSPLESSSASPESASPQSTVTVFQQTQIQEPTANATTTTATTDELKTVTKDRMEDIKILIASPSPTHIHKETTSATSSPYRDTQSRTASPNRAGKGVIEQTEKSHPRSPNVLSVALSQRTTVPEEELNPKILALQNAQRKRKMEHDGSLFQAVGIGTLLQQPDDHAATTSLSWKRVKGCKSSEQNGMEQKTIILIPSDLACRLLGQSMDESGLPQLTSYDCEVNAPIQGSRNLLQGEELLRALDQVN

Row | SMILES | IC50 [1] | other results
1 | Cc1ccc(N(C)Cc2ccc3c(c2)C=CC(C)(C)O3)c(C)c1 | 2.6 µM | 
2 | COc1ccc(S(=O)(=O)N(Cc2ccc3c(c2)CC(C)(C)O3)C2CCCC2)cc1OC | 0.378 µM | inhibition [2]: inactive; HIF1 inhibition activity call (active/inactive) [3]: Active
3 | CC(C)c1ccc(S(=O)(=O)N(Cc2cc3c(cn2)OC(C)(C)C=C3)C2CCCCC2)cc1 | 5.8 µM | 
4 | CC1(C)C=Cc2cc(CNc3ccccc3F)ccc2O1 | > 25 µM | 
5 | COc1ccc(S(=O)(=O)N(Cc2cnc3c(c2)C=CC(C)(C)O3)C2CCCCC2)cc1OC | > 25 µM | 
6 | CC1(C)C=Cc2cc(CNc3ccc(C(=O)O)cc3)ccc2O1 | > 25 µM | 
7 | Cc1ccc(NCc2ccc3c(c2)C=CC(C)(C)O3)c(C)c1 | > 25 µM | 
8 | CC(C)C[C@H](NC(=O)[C@H](Cc1ccccc1)NC(=O)c1cnccn1)B(O)O |  | inhibition [2]: Active
9 | COc1ccc(S(=O)(=O)N(Cc2ccc3c(c2)C=CC(C)(C)O3)C2CC2)cc1OC | 1.5 µM | 
10 | COc1ccc(S(=O)(=O)N(CCC(C)C)Cc2ccc3c(c2)C=CC(C)(C)O3)cc1OC | 1.6 µM | 
11 | C=CCN(Cc1ccc2c(c1)C=CC(C)(C)O2)S(=O)(=O)c1ccc(OC)c(OC)c1 | 3.4 µM | 
12 | COc1ccc(N(C)Cc2ccc3c(c2)C=CC(C)(C)O3)cc1OC | 5 µM | 
13 | COc1ccc(S(=O)(=O)N(Cc2cc3c(cn2)OC(C)(C)C=C3)C2CCCCC2)cc1OC | 1.1 µM | 
14 | COc1ccc(S(=O)(=O)N(Cc2ccc3c(c2)CC(C)(C)O3)C2CCCCCC2)cc1OC | 9.1 µM | 
15 | COc1ccc(S(=O)(=O)N(Cc2ccc3c(c2)CC(C)(C)O3)C(C)C)cc1OC | 1.5 µM | 
16 | COc1ccc(S(=O)(=O)N(Cc2cnc3ccccc3c2)c2ccccc2)cc1OC | 3.5 µM | 
17 | COc1ccc(S(=O)(=O)N(Cc2ccc3c(c2)C=CC(C)(C)O3)C2CCCCC2)cc1OC | 4 µM | 
18 | COc1ccc(S(=O)(=O)N(Cc2ccc3c(c2)C=CC(C)(C)O3)c2ccccc2)cc1OC |  | inhibition [2]: inactive; HIF1 inhibition activity call (active/inactive) [3]: Active
19 | COc1ccc(S(=O)(=O)N(Cc2ccc3c(c2)CC(C)(C)O3)C2CCCCC2)cc1OC | 8.2 µM | 
20 | CCCCN(Cc1ccc2c(c1)C=CC(C)(C)O2)S(=O)(=O)c1ccc(OC)c(OC)c1 | 3.3 µM | 
21 | C#CCN(Cc1ccc2c(c1)C=CC(C)(C)O2)S(=O)(=O)c1ccc(OC)c(OC)c1 | 1.3 µM | 
22 | COc1c(C(C)n2cnc3ncccc32)ccc2c1C=CC(C)(C)O2 (stereo not drawn) |  | inhibition [2]: inactive; HIF1 inhibition activity call (active/inactive) [3]: Active
23 | COc1ccc(NCc2ccc3c(c2)C=CC(C)(C)O3)cc1OC | 3 µM | 
24 | COc1ccc(S(=O)(=O)N(Cc2ccc3c(c2)C=CC(C)(C)O3)C2CCCC2)cc1OC | 0.5 µM | inhibition [2]: Active; HIF1 inhibition activity call (active/inactive) [3]: Active
25 | CCCCN(Cc1ccc2c(c1)CC(C)(C)O2)S(=O)(=O)c1ccc(OC)c(OC)c1 | 0.478 µM | inhibition [2]: inactive; HIF1 inhibition activity call (active/inactive) [3]: Active
26 | COc1ccc(S(=O)(=O)N(Cc2ccc3c(c2)C=CC(C)(C)O3)C(C)(C)C)cc1OC | 3.5 µM | 
27 | CC1(C)C=Cc2cc(CNc3ccccc3Br)ccc2O1 | > 25 µM | 

Further lines, with some results ahead:

Row | IC50 [1] | SMILES | other results
28 | 0.6 µM | COc1ccc(S(=O)(=O)N(Cc2ccc3c(c2)C=CC(C)(C)O3)c2ccccc2)cc1 | 
29 | 1.4 µM | COc1ccc(S(=O)(=O)N(Cc2cc3c(cn2)OC(C)(C)C=C3)c2ccccc2)cc1 | 
30 | 0.306 µM | COc1ccc(S(=O)(=O)N(Cc2ccc3c(c2)CC(C)(C)O3)c2ccccc2)cc1OC | inhibition [2]: Active; Ratio IC50 [4]: > 2; HIF1 inhibition activity call (active/inactive) [3]: Active
31 | > 25 µM | CC1(C)C=Cc2cc(CN(c3ccccc3)S(=O)(=O)c3ccc(Br)cc3OC(F)(F)F)ccc2O1 | 
32 | 2.5 µM | COc1ccc(S(=O)(=O)N(Cc2cnc3c(c2)C=CC(C)(C)O3)c2ccccc2)cc1OC | 
33 | 5.7 µM | COc1ccc(S(=O)(=O)N(Cc2ccc3c(n2)C=CC(C)(C)O3)c2ccc(F)cc2)cc1OC | 
34 | 6.6 µM | COc1ccc(S(=O)(=O)N(Cc2ccc3c(n2)C=CC(C)(C)O3)C2CCCCCC2)cc1OC | 
35 | 2.2 µM | CCC1(C)C=Cc2cc(CN(c3ccccc3)S(=O)(=O)c3ccc(OC)c(OC)c3)ccc2O1 (stereo not drawn) | 
36 | 0.9 µM | CC1(C)C=Cc2nc(CN(c3ccccc3)S(=O)(=O)c3ccc4c(c3)OCCO4)ccc2O1 | 
37 | 8.4 µM | CN(Cc1ccc2c(c1)C=CC(C)(C)O2)c1ccccn1 | 
38 | 0.28 µM | COc1ccc(S(=O)(=O)N(Cc2ccc3c(n2)C=CC(C)(C)O3)C2CCC2)cc1OC | inhibition [2]: inactive; Ratio IC50 [4]: > 2; HIF1 inhibition activity call (active/inactive) [3]: Active
39 | 0.5 µM | Cc1cc(C)cc(S(=O)(=O)N(Cc2ccc3c(c2)C=CC(C)(C)O3)c2ccccc2)c1 | 
40 | 3.1 µM | COc1ccc(S(=O)(=O)N(Cc2ccc3c(c2)C=CC(C)(C)O3)C(C)C)cc1OC | 
41 | 6.5 µM | CC1(C)C=Cc2nc(CN(c3ccccc3)S(=O)(=O)c3ccc4c(c3)OCO4)ccc2O1 | 
42 | 6.2 µM | COc1ccc(S(=O)(=O)N(Cc2ccc3c(n2)C=CC(C)(C)O3)c2ccc3c(c2)CCCC3)cc1OC | 
43 | 0.7 µM | COc1ccc(S(=O)(=O)N(Cc2ccc3c(n2)C=CC(C)(C)O3)C2CCCCCCC2)cc1OC | 

Row | IC50 [1] | SMILES | other results
44 | 1.8 µM | CC1(C)C=Cc2cc(CN(c3ccccc3)S(=O)(=O)c3ccc([N+](=O)[O-])cc3)ncc2O1 | 
45 | 0.6 µM | COc1ccc(S(=O)(=O)N(Cc2ccc3c(n2)C=CC(C)(C)O3)C2CCCC2)cc1OC | 
46 | > 25 µM | CC1(C)C=Cc2nc(CN(c3ccccc3)S(=O)(=O)C3CC3)ccc2O1 | 
47 | 2.1 µM | CC1(C)C=Cc2cc(CN(c3ccccc3)S(=O)(=O)c3cc(Cl)ccc3Cl)ccc2O1 | 
48 | 0.9 µM | CC1(C)C=Cc2nc(CN(c3ccccc3)S(=O)(=O)c3cccc4cccnc34)ccc2O1 | 
49 | 1.3 µM | COc1ccc(S(=O)(=O)N(Cc2ccc3c(n2)C=CC(C)(C)O3)c2ccccc2)cc1OC | 
50 | 13.4 µM | CC(C)S(=O)(=O)N(Cc1ccc2c(n1)C=CC(C)(C)O2)c1ccccc1 | 
51 | 0.9 µM | CCCCN(Cc1ccc2c(n1)C=CC(C)(C)O2)S(=O)(=O)c1ccc(OC)c(OC)c1 | 
52 | > 25 µM | COc1ccc(N(Cc2ccc3c(n2)C=CC(C)(C)O3)S(=O)(=O)c2ccc(OC)c(OC)c2)cc1OC | 
53 | 3.4 µM | CC1(C)C=Cc2nc(CN(c3ccccc3)S(=O)(=O)c3ccc(-c4ccccc4)cc3)ccc2O1 | 
54 | 0.8 µM | COc1ccc(S(=O)(=O)N(Cc2ccc3c(n2)C=CC(C)(C)O3)C2CCCCC2)cc1OC | 
55 | 0.4 µM | CC1(C)C=Cc2nc(CN(c3ccccc3)S(=O)(=O)C3CCCCC3)ccc2O1 | 
56 | 5 µM | CCCCS(=O)(=O)N(Cc1ccc2c(n1)C=CC(C)(C)O2)c1ccccc1 | 
57 | 6.4 µM | CCCS(=O)(=O)N(Cc1ccc2c(n1)C=CC(C)(C)O2)c1ccccc1 | 
58 | 8.5 µM | CC1(C)C=Cc2cc(CNc3ccccn3)ccc2O1 | 
59 | 0.9 µM | CC(C)CS(=O)(=O)N(Cc1ccc2c(n1)C=CC(C)(C)O2)c1ccccc1 | 

Source: ChEMBL document CHEMBL1938365, “Design and synthesis of novel small-molecule inhibitors of the hypoxia inducible factor pathway” (J Med Chem, 2011)
